Drawing on ChEMBL document CHEMBL1152300, “Ligand specificity of constitutive androstane receptor as probed by induced-fit docking and mutagenesis” (J Med Chem, 2008), this text covers Activity and inhibition for 3 compounds.

Type in all cases: cell-based
The target of data set [1] is Nuclear receptor subfamily 1 group I member 3 (Mus musculus, UniProt O35627, T350M). Nature of the data set: Enhancement of steroid receptor coactivator 1 binding to mouse CAR T350M mutant […] at 10 uM by yeast two-hybrid assay. A digest of the protocol:
(§1)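 Yeast two-hybrid: yeast expressing wild-type or mutant mouse CAR LBD plus SRC-1 or NCoR, selected on SD medium lacking Leu and Trp. Pooled colonies treated with DMSO or test chemical for 3.5 h. β-Galactosidase normalized to cell density. SRC-1 reference: wild-type + DMSO = 100. NCoR reference: 10 µM androstenol = 100. Mean ± SD, two independent determinations, each in triplicate.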

Data set [2] concerns the target Nuclear receptor subfamily 1 group I member 3 (Mus musculus, UniProt O35627, H213A). Nature of the data set: Activation of mouse CAR H213A mutant expressed in HEK293 cells at 1 uM by mammalian one-hybrid assay. Particulars: hek293, 1 µM. In outline: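 GAL4 DBD fused to mouse CAR LBD (residues 118-358), wild type or point mutant, cotransfected with UASx4-tk-luc reporter and pCMVβ into HEK293 cells. Cells cultured with DMSO (0.1% v/v) or compound (final 1, 2 or 10 µM). Lysed 24 h post-transfection. Luciferase normalized to β-galactosidase, expressed relative to empty GAL4 vector (=1.0). Mean ± SD, three independent experiments.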

In data set [3] the target is Nuclear receptor subfamily 1 group I member 3 (Mus musculus, UniProt O35627, L253F). Nature of the data set: Decrease in steroid receptor coactivator 1 binding to mouse CAR L253F mutant […] at 2 uM by yeast two-hybrid assay. Particulars: read-out: Activity. In outline: as §1
Data set [4] concerns the target Nuclear receptor subfamily 1 group I member 3 (Mus musculus, UniProt O35627, L353A). Nature of the data set: Decrease in nuclear co-repressor receptor binding to mouse CAR L353A mutant […] at 2 uM by yeast two-hybrid assay. Particulars: read-out: Activity. A digest of the protocol:
as §1

The target of data set [5] is Nuclear receptor subfamily 1 group I member 3 (Mus musculus, UniProt O35627, I252L). Nature of the data set: Activation of mouse CAR I252L mutant expressed in HEK293 cells at 2 uM by mammalian one-hybrid assay. As to conditions: hek293, 2 µM. A digest of the protocol: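 GAL4-DBD fused to mouse CAR LBD (residues 118-358), wild-type or point mutant, cotransfected with UASx4-tk-luc reporter and pCMVβ into HEK293 cells. Cells were exposed to final 1 µM, 2 µM or 10 µM test chemical, or 0.1% v/v DMSO, for 24 h after transfection. Luciferase was normalized to β-galactosidase and set against empty GAL4 vector (=1.0). Mean ± standard deviation, three independent experiments.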
Nuclear receptor subfamily 1 group I member 3 (Mus musculus, UniProt O35627, I252L), sequence (O35627 whole entry I252L, the tested form may be a part): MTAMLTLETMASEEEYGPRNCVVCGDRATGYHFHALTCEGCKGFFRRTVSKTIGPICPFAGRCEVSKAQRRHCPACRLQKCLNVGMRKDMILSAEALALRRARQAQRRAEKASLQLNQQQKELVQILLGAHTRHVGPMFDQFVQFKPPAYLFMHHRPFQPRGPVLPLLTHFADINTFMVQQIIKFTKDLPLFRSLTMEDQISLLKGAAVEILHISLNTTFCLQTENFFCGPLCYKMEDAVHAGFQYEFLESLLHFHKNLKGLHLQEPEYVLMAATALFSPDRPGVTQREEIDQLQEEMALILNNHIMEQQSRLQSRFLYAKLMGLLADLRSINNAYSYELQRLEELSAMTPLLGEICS

Nuclear receptor subfamily 1 group I member 3 (Mus musculus, UniProt O35627, T350M), sequence (O35627 whole entry T350M, the tested form may be a part): as the sequence (O35627 whole entry I252L, the tested form may be a part) above, with L252I, T350M counted along it
Nuclear receptor subfamily 1 group I member 3 (Mus musculus, UniProt O35627, H213A), sequence (O35627 whole entry H213A, the tested form may be a part): as the sequence (O35627 whole entry I252L, the tested form may be a part) above, with H213A, L252I counted along it
Nuclear receptor subfamily 1 group I member 3 (Mus musculus, UniProt O35627, L253F), sequence (O35627 whole entry L253F): as the sequence (O35627 whole entry I252L, the tested form may be a part) above, with L252I, L253F counted along it
Nuclear receptor subfamily 1 group I member 3 (Mus musculus, UniProt O35627, L353A), sequence (O35627 whole entry L353A): as the sequence (O35627 whole entry I252L, the tested form may be a part) above, with L252I, L353A counted along it

Turning to `COc1ccccc1CC(CC(=O)Cc1ccccc1)OC` (stereo not given), in data set [1], the Activity was more than 50%.

Compound `Clc1cnc(Oc2ccc(Oc3ncc(Cl)cc3Cl)cc2)c(Cl)c1` returned an Activity in data set [2] of 50%.

Take `Clc1ccccc1C(c1ccccc1)(c1ccccc1)n1ccnc1` [CLOTRIMAZOLE]: the inhibition at 2 µM in data set [3] and in data set [4] was not below 50% throughout. The compound further gave an Activity in data set [5] of 50%.
